Data: ChEMBL document CHEMBL3352678, “Synthesis and acetylcholinesterase inhibitory activity of Mannich base derivatives flavokawain B” (Bioorg Med Chem Lett, 2014)

What was measured:
[1] = compound: COc1cc(OC)c(C(=O)/C=C/c2ccccc2)c(O)c1CN1CCCCC1; experiment: Inhibition of Sprague-Dawley rat brain AChE using acetylthiocholin iodide as substrate at 2.2 uM by Michaelis-Menten equation
Summary of the method: (§1)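 Kinetic analysis: Km and vmax were determined at several inhibitor concentrations. Ki for the free enzyme came from a linear replot of slope against inhibitor concentration. Ki′ for the enzyme–substrate complex came from a linear replot of intercept against inhibitor concentration.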

[2] = compound: COc1cc(OC)c(C(=O)/C=C/c2ccccc2)c(O)c1CN1CCCCC1; experiment: Inhibition of Sprague-Dawley rat brain AChE using acetylthiocholin iodide as substrate at 4.4 uM by Michaelis-Menten equation; summary of the method: as §1

B1: Acetylcholinesterase (Rattus norvegicus), P37136 (protein)
chain: MRPPWYPLHTPSLASPLLFLLLSLLGGGARAEGREDPQLLVRVRGGQLRGIRLKAPGGPVSAFLGIPFAEPPVGSRRFMPPEPKRPWSGILDATTFQNVCYQYVDTLYPGFEGTEMWNPNRELSEDCLYLNVWTPYPRPTSPTPVLIWIYGGGFYSGASSLDVYDGRFLAQVEGTVLVSMNYRVGTFGFLALPGSREAPGNVGLLDQRLALQWVQENIAAFGGDPMSVTLFGESAGAASVGMHILSLPSRSLFHRAVLQSGTPNGPWATVSAGEARRRATLLARLVGCPPGGAGGNDTELISCLRTRPAQDLVDHEWHVLPQESIFRFSFVPVVDGDFLSDTPDALINTGDFQDLQVLVGVVKDEGSYFLVYGVPGFSKDNESLISRAQFLAGVRIGVPQASDLAAEAVVLHYTDWLHPEDPAHLRDAMSAVVGDHNVVCPVAQLAGRLAAQGARVYAYIFEHRASTLTWPLWMGVPHGYEIEFIFGLPLDPSLNYTVEERIFAQRLMQYWTNFARTGDPNDPRDSKSPRWPPYTTAAQQYVSLNLKPLEVRRGLRAQTCAFWNRFLPKLLSATDTLDEAERQWKAEFHRWSSYMVHWKNQFDHYSKQERCSDL
- Km [1]: 4.18 mM
- Vmax [1]: 0.0288 deltaA/min
- Km [2]: 4.63 mM
- Vmax [2]: 0.0212 deltaA/min
